According to the RNAGym collection of RNA variant scans (doi:10.1126/science.aae0568):
Fewer inactive variants are shown than the library holds.

B1: tRNA (parent)
chain: GUUCCGUUGGCGUAAUGGUAACGCGUCUCCCUCCUAAGGAGAAGACUGCGGGUUCGAGUCCCGUACGGAACG

Variants of: B1
Experiment: yeast fitness relative to wild type (ratio to wild type); higher = fitter; tRNA-Arg(CCU), competitive growth, 37 C, YPD
Method in brief: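 Variants of the tRNA-Arg(CCU) gene were chemically synthesised with a 3% per-site mutation rate across 69 sites and placed at the native genomic locus in Saccharomyces cerevisiae. Six parallel replicates of the pooled strains were competed in YPD at 37°C for 24 hours, and gene amplicons from the start and end populations were read by 100-nucleotide paired-end sequencing. Darwinian fitness relative to wild type was derived from changes in genotype frequencies. Genotypes required ≥ 100 starting reads, and estimates < 0.5 were set to 0.5.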

**Q.** For U19C U53C, which yeast fitness is on record?
**A.** 0.694

**Q.** Which yeast fitness does the source give for G12C A36C here?
**A.** 0.518

**Q.** With C55A G63A as the variant, how does the yeast fitness read?
**A.** 0.55

**Q.** For G9A C49U C55A, which yeast fitness is on record?
**A.** ≤ 0.5

**Q.** For U7C C24A C61U, which yeast fitness is on record?
**A.** 0.543

**Q.** For U16G A65U, which yeast fitness is on record?
**A.** 0.876

**Q.** For U3C G10C A20C G56C, which yeast fitness is on record?
**A.** 0.577

**Q.** Which yeast fitness does the source give for C4A G23A A40C U53C here?
**A.** ≤ 0.5

**Q.** For C11U C22G U59C, which yeast fitness is on record?
**A.** 0.575

**Q.** Which yeast fitness does the source give for G9C A14G G52C C60A here?
**A.** ≤ 0.5

**Q.** With U3C C49G G63C as the variant, how does the yeast fitness read?
**A.** 0.617

**Q.** With C11U C27G A43C as the variant, how does the yeast fitness read?
**A.** 0.577

**Q.** Which yeast fitness does the source give for U2A U7A A15U G56A here?
**A.** ≤ 0.5

**Q.** For G18A C31G C34A U47C, which yeast fitness is on record?
**A.** ≤ 0.5

**Q.** Which yeast fitness does the source give for C11A A21G C34U A37G C62A here?
**A.** ≤ 0.5

**Q.** With A14U A37U A45U as the variant, how does the yeast fitness read?
**A.** ≤ 0.5

**Q.** For A42C A69G, which yeast fitness is on record?
**A.** 0.97

**Q.** With U26C A70G as the variant, how does the yeast fitness read?
**A.** 0.915

**Q.** With G23A C30U G63A as the variant, how does the yeast fitness read?
**A.** ≤ 0.5

**Q.** For C4A C24G G63A C66A, which yeast fitness is on record?
**A.** ≤ 0.5

**Q.** For A40C C61U, which yeast fitness is on record?
**A.** 0.799

**Q.** For C34U C46G A69U, which yeast fitness is on record?
**A.** 0.576

**Q.** With A15G C24G C29U as the variant, how does the yeast fitness read?
**A.** ≤ 0.5

**Q.** With U19G G48C as the variant, how does the yeast fitness read?
**A.** 0.948

**Q.** With U8A A15C A21G C27U C46U A70G as the variant, how does the yeast fitness read?
**A.** ≤ 0.5

**Q.** With A14C C29U A36G A45U A70U as the variant, how does the yeast fitness read?
**A.** ≤ 0.5

**Q.** With G38C G41A C55U G67C as the variant, how does the yeast fitness read?
**A.** ≤ 0.5

**Q.** With C11G A15C G18A C30G U47G G67A as the variant, how does the yeast fitness read?
**A.** 0.656

**Q.** With U16G A20U as the variant, how does the yeast fitness read?
**A.** 0.642

**Q.** With A14U G23C A70C as the variant, how does the yeast fitness read?
**A.** 0.586

**Q.** With A14U G44A G58C as the variant, how does the yeast fitness read?
**A.** ≤ 0.5

**Q.** Which yeast fitness does the source give for C4U G51C U59G U64C here?
**A.** ≤ 0.5

**Q.** With C34U C46U A69G A70U as the variant, how does the yeast fitness read?
**A.** ≤ 0.5

**Q.** For C11A G17A C33U, which yeast fitness is on record?
**A.** ≤ 0.5

**Q.** With U13A C27A C61U C66U as the variant, how does the yeast fitness read?
**A.** ≤ 0.5

**Q.** Which yeast fitness does the source give for U3G C5U G51A here?
**A.** ≤ 0.5

**Q.** Which yeast fitness does the source give for C22G U35G A40C here?
**A.** ≤ 0.5

**Q.** For C49A A57C A69U, which yeast fitness is on record?
**A.** 0.528

**Q.** Which yeast fitness does the source give for A14G C22U C24G A42C A57G here?
**A.** ≤ 0.5

**Q.** For G39U G52A G67U, which yeast fitness is on record?
**A.** ≤ 0.5

**Q.** For U8A G9C G38A A40C, which yeast fitness is on record?
**A.** ≤ 0.5

**Q.** With U16C G25C C34U as the variant, how does the yeast fitness read?
**A.** 0.544

**Q.** For C27G A37G, which yeast fitness is on record?
**A.** 0.678

**Q.** With A14G U16A C33A C49U C55U as the variant, how does the yeast fitness read?
**A.** ≤ 0.5

**Q.** For C5U G38C G41C C60G, which yeast fitness is on record?
**A.** ≤ 0.5

**Q.** For C5U A57U C61U, which yeast fitness is on record?
**A.** 0.59

**Q.** Which yeast fitness does the source give for A15C A20C A21U C30U A40U here?
**A.** ≤ 0.5

**Q.** Which yeast fitness does the source give for U26G A45G C46U U53G G63A C66U A69U here?
**A.** ≤ 0.5

**Q.** For U13G A36G G68C, which yeast fitness is on record?
**A.** ≤ 0.5

**Q.** For U3G C5U G10A C31U G41C A43C, which yeast fitness is on record?
**A.** ≤ 0.5

**Q.** Which yeast fitness does the source give for U16C A43C A45U C49G here?
**A.** 0.722

**Q.** With C22U U32A C46G G52C as the variant, how does the yeast fitness read?
**A.** ≤ 0.5

**Q.** With C4G U13G as the variant, how does the yeast fitness read?
**A.** 0.882

**Q.** Which yeast fitness does the source give for U7G A21U C29A C55A A69U here?
**A.** ≤ 0.5

**Q.** With U26C G67U as the variant, how does the yeast fitness read?
**A.** 0.696

**Q.** Which yeast fitness does the source give for U7C U35C A37C here?
**A.** 0.732

**Q.** With A14G C31U G68C as the variant, how does the yeast fitness read?
**A.** ≤ 0.5

**Q.** With A20G C31U A42U C46U U59G A65U as the variant, how does the yeast fitness read?
**A.** ≤ 0.5

**Q.** Which yeast fitness does the source give for C4A G9C A14G C30A G39A here?
**A.** ≤ 0.5

**Q.** For U13G A20U U53C C62U, which yeast fitness is on record?
**A.** ≤ 0.5

**Q.** For C5U C27G U47C A70U, which yeast fitness is on record?
**A.** ≤ 0.5

**Q.** With C46A G48C as the variant, how does the yeast fitness read?
**A.** 0.924

**Q.** For U54A A65U, which yeast fitness is on record?
**A.** 0.618

**Q.** Which yeast fitness does the source give for C5G C66G here?
**A.** 0.781

**Q.** For C4A C22U C60U G67C, which yeast fitness is on record?
**A.** 0.519

**Q.** Which yeast fitness does the source give for A36U U64A here?
**A.** 0.535

**Q.** Which yeast fitness does the source give for U7G G56A here?
**A.** 1.06

**Q.** For C49U C60A A70G, which yeast fitness is on record?
**A.** 0.546

**Q.** For G6A C33G G48A U54C C66G A70C, which yeast fitness is on record?
**A.** ≤ 0.5

**Q.** With C11U A15U C31A U32A A57G G67A as the variant, how does the yeast fitness read?
**A.** ≤ 0.5

**Q.** With C55A C62G G67A as the variant, how does the yeast fitness read?
**A.** ≤ 0.5

**Q.** With U3G A45G A57G as the variant, how does the yeast fitness read?
**A.** 0.717

**Q.** With U3C C4G G12C as the variant, how does the yeast fitness read?
**A.** 0.687

**Q.** Which yeast fitness does the source give for C29G U64C here?
**A.** 0.688

**Q.** For G12C C27U G58C A69C, which yeast fitness is on record?
**A.** 0.657

**Q.** For C24G C30G C31U U35A A36U G44A G63C, which yeast fitness is on record?
**A.** 0.86

**Q.** With C11A A15G C33U A37G as the variant, how does the yeast fitness read?
**A.** ≤ 0.5

**Q.** For U26C U32C, which yeast fitness is on record?
**A.** 0.874

**Q.** With G6C A15U as the variant, how does the yeast fitness read?
**A.** 0.738

**Q.** Which yeast fitness does the source give for C4G A40U C49A C55U here?
**A.** 0.515

**Q.** Which yeast fitness does the source give for C34G U35C here?
**A.** 0.613

**Q.** With A20G as the variant, how does the yeast fitness read?
**A.** 1

**Q.** For U16A U32C A42U, which yeast fitness is on record?
**A.** 0.637

**Q.** For C29U A43U, which yeast fitness is on record?
**A.** 1.04
